According to ChEMBL document CHEMBL1148356, “Synthesis and biological evaluation of 3-heterocyclyl-7,8,9,10-tetrahydro-(7,10-ethano)-1,2,4-triazolo[3,4-a]phthalazines and analogues as subtype-selective inverse agonists for the GABA(A)alpha5 benzodiazepine binding site” (J Med Chem, 2004):
The source made the active and inactive calls. The calls are words filed in the database; no cut-off is given here.

Experiments:
[1] = Oral bioavailability in rat; type: ADME, organism-based; details: in vivo
Summary of the method: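 Male SD rats with jugular cannulas were fasted overnight and dosed either by tail-vein IV bolus or orally (n = 3 per route). Serial jugular blood samples were taken up to 8 h. Plasma was frozen at −20 °C, protein-precipitated with acetonitrile containing internal standard, and quantified by LC-MS/MS.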

[2] = target: T1, GABA-A receptor; alpha-1/beta-3/gamma-2 (Homo sapiens) (UniProt P14867+P18507+P28472); assay: Percent change in electrophysiological response in Xenopus oocytes expressing Alpha1-beta3-gamma2 GABA-A receptor; type: functional, cell-based; details: Oocyte
Summary of the method: (§1)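 Two-electrode voltage clamp on Xenopus oocytes injected with human GABA-A subunit cDNAs, 24-72 h expression, perfused with modified Barth's medium at pH 7.5, clamped between -40 and -70 mV. The GABA EC20 was titrated against a 3 mM GABA maximum. […] Result is % change of control current, mean ± SE of ≥4 oocytes.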

[3] = target: T1, GABA-A receptor; alpha-1/beta-3/gamma-2 (Homo sapiens); assay: Percent maximum change in electrophysiological response in Xenopus oocytes expressing alpha-1-beta-3-gamma-2 GABA-A receptor; type: functional, cell-based; details: Oocyte; summary of the method: as §1
[4] = target: T2, GABA-A receptor; alpha-3/beta-3/gamma-2 (Homo sapiens) (UniProt P18507+P28472+P34903); assay: Percent maximum change in electrophysiological response in Xenopus oocytes expressing alpha-3-beta-3-gamma-2 GABA-A receptor; type: functional, cell-based; details: Oocyte; summary of the method: as §1
[5] = target: T3, GABA-A receptor; alpha-3/beta-3/gamma-2 (Homo sapiens, UniProt P18507+P28472+P34903); assay: Binding affinity towards human gamma-aminobutyric-acid A receptor alpha-3-beta-3-gamma-2 using [3H]Ro-151788 expressed in L(tk-) cells; type: cell-based
T3 sequence (P18507 whole entry): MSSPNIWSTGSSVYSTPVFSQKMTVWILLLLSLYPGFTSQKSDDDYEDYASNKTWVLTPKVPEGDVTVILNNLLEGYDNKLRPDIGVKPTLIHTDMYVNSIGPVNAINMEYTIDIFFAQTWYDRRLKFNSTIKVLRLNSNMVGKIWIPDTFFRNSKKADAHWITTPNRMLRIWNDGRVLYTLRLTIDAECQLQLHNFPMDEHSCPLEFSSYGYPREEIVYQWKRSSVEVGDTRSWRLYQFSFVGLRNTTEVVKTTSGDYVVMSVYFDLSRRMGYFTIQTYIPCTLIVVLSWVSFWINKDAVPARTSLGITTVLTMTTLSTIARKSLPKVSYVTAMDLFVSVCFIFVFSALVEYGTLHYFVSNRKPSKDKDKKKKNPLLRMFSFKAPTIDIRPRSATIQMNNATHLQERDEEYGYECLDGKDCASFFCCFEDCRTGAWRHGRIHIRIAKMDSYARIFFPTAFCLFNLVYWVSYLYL
T3 sequence (P28472 whole entry): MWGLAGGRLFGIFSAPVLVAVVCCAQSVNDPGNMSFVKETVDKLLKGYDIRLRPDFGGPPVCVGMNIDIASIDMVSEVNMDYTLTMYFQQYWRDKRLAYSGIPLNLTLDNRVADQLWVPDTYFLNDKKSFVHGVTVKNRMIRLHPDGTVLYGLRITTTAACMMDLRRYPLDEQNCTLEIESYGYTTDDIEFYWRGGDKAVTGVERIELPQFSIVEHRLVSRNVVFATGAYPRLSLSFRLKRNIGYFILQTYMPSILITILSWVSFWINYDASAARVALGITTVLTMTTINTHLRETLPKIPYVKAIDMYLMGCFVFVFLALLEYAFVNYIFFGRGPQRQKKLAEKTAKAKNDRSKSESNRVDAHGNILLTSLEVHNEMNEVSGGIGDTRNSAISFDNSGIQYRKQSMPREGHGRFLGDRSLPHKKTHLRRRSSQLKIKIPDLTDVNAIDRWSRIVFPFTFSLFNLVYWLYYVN
T3 sequence (P34903 whole entry): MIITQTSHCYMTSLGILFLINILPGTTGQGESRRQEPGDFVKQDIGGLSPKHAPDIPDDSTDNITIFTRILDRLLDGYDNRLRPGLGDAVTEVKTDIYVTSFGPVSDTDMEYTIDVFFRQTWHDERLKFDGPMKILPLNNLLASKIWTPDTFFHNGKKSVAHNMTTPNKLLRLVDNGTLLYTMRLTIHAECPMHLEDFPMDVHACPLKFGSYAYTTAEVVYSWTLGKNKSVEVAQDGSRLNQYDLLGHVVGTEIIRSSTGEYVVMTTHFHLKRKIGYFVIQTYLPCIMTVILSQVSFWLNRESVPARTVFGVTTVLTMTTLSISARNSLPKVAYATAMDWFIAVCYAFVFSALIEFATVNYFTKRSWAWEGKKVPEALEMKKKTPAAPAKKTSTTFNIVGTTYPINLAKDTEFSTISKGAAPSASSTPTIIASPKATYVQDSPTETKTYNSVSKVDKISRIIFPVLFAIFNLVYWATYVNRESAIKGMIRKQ

[6] = target: T4, GABA-A receptor; alpha-5/beta-3/gamma-2 (Homo sapiens) (UniProt P18507+P28472+P31644); assay: Percent change in electrophysiological response in Xenopus oocytes expressing Alpha-5-beta-3-gamma-2 GABA-A receptor; type: functional, cell-based; details: Oocyte; summary of the method: as §1
[7] = target: T4, GABA-A receptor; alpha-5/beta-3/gamma-2 (Homo sapiens); assay: Percent maximum change in electrophysiological response in Xenopus oocytes expressing alpha-5-beta-3-gamma-2 GABA-A receptor; type: functional, cell-based; details: Oocyte; summary of the method: as §1
[8] = target: T5, GABA-A receptor; alpha-2/beta-3/gamma-2 (Homo sapiens, UniProt P18507+P28472+P47869); assay: Binding affinity towards human gamma-aminobutyric-acid A receptor alpha-2-beta-3-gamma-2 using [3H]Ro-151788 expressed in L(tk-) cells; type: cell-based
T5 sequence (P18507 whole entry): T3 sequence (P18507 whole entry)
T5 sequence (P28472 whole entry): T3 sequence (P28472 whole entry)
T5 sequence (P47869 whole entry): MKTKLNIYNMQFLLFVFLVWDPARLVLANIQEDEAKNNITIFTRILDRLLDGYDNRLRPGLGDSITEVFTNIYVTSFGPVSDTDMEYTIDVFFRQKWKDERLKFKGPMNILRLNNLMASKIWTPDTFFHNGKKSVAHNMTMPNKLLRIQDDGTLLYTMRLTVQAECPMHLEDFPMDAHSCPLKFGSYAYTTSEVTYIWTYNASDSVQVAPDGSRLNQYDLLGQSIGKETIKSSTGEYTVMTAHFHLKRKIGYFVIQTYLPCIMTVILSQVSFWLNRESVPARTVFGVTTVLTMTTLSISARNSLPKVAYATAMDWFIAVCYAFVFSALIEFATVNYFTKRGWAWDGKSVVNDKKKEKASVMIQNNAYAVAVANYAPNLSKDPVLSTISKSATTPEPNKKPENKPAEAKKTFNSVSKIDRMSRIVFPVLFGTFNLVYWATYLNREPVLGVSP

[9] = target: T2, GABA-A receptor; alpha-3/beta-3/gamma-2 (Homo sapiens); assay: Percent change in electrophysiological response in Xenopus oocytes expressing Alpha3-beta3-gamma2 GABA-A receptor; type: functional, cell-based; details: Oocyte; summary of the method: as §1
[10] = target: GABA-A receptor; alpha-6/beta-3/gamma-2 (Homo sapiens, UniProt P18507+P28472+Q16445); assay: Inhibition of [3H]Ro-151788 binding to human alpha-6-beta-3-gamma-2 GABA-A receptor expressed in L(tk-) cells; type: cell-based
Sequence of GABA-A receptor; alpha-6/beta-3/gamma-2 (Q16445 whole entry, one chain of several): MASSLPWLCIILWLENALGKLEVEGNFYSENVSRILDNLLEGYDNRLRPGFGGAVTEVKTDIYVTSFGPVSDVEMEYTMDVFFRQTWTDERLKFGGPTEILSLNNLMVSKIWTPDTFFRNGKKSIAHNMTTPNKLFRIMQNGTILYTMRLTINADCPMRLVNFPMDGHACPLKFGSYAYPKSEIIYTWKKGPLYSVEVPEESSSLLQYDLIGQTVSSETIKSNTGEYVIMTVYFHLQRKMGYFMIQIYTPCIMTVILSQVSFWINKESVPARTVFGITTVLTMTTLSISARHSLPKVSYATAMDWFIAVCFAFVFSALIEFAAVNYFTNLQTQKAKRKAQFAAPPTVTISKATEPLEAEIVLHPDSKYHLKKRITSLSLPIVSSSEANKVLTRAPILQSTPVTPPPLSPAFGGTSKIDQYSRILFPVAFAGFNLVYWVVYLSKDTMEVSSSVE

[11] = test system: Rattus norvegicus; assay: Tested for cognitive performance in rats in delayed matching-to-place version of water maze test at 1 mg/kg p.o.; Significant enhancement in performance; type: functional, organism-based; parameters: dose 1 mg/kg
[12] = target: GABA-A receptor; alpha-2/beta-3/gamma-2 (Homo sapiens) (UniProt P18507+P28472+P47869); assay: Percent change in electrophysiological response in Xenopus oocytes expressing Alpha2-beta3-gamma2 GABA-A receptor; type: functional, cell-based; details: Oocyte; summary of the method: as §1

Cc1cc(-c2nnc3c4ccccc4c(OCc4ccccn4)nn23)no1
bioavailability [1]: 41% | Efficacy [2]: -2% | Efficacy [3]: -14% | Efficacy [4]: -17% | Ki [5]: 1.4 nM | Efficacy [6]: -46% | Efficacy [7]: -45% | Ki [8]: 2.7 nM | Efficacy [9]: -4% | Ki [10]: 4.41 µM | Activity [11]: Active | Efficacy [12]: 15%
